Sampled rows, rich in hits. Any-hit rate of the full collection: about 12%.
WT yeast gro inh: growth inhibition of WT strain, primary screen, mitochondrial fusion inhibitor project, WT and mutant strains, chemical genetic; mitochondrial fusion phenotypic screen; inhibition, % at 10 µM; 2.1% of 190,000 active; AID 1362, 2008; in the data active = inhibition above about 58%; tested in S. cerevisiae
ABCB1 block: ABCB1 efflux pump inhibitors, primary screen, cell-based, multiplex, flow cytometry, ABCG2 counter-screen; ATP-dependent translocase ABCB1 (Homo sapiens), P08183; CCRF-Adr cells, JC-1 efflux; inhibition, % at 6.6 µM; 0.067% of 190,000 active; AID 1326, 2008; in the data active = inhibition above about 40%;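 note: higher value means more JC-1 retained so stronger ABCB1 efflux block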
ABCG2 block: ABCG2 efflux pump inhibitors, primary screen, multiplex with ABCB1, IgMXP3 cells, flow cytometry. Broad substrate specificity ATP-binding cassette transporter ABCG2 (Homo sapiens), Q9UNQ0. 0.1% of 190,000 active. inhibition, % at 6.6 µM. JC-1 efflux;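 active = inhibition above 80%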
Target sequence (Q9UNQ0 whole entry, looked up): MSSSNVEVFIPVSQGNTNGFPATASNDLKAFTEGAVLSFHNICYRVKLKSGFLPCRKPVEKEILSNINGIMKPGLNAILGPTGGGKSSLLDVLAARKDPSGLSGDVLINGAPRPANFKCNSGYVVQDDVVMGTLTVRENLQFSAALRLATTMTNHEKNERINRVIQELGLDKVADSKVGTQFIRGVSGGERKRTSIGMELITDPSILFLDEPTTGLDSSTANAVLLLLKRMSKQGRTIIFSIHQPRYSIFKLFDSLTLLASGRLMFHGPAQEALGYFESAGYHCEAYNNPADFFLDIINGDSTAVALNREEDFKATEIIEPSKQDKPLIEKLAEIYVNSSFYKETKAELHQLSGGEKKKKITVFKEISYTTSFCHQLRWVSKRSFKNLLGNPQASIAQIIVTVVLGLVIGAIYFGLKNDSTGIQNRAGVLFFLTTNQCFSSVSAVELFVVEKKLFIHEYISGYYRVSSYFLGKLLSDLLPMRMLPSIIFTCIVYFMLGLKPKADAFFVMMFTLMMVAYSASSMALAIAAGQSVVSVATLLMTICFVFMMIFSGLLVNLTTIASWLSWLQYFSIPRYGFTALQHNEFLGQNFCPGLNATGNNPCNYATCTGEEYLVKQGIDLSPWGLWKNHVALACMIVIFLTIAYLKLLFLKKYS
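Assay system – ABCG2 IgMXP3 and barcoded ABCB1 CCRF-Adr cell mix · Input – 3 million cells/mL in well · Reagent – JC-1 fluorescent substrate · Compound – single test compound dose, 6.6 µM final · Timing – 10 min exposure at 25 °C with rotation, no wash · Detection – flow cytometry of retained JC-1 fluorescence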
L major viab: Leishmania major promastigote growth inhibition, primary screen | Leishmania major promastigotes, resazurin fluorescence viability | inhibition, % at 10 µM | 9% of 200,000 active | AID 1063, 2008; in the data active = inhibition above about 50%;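 note: promastigotes grown with compound for 44 hours at 28 °C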
RAM network inh: inhibitors of the yeast RAM network, primary screen, dse1pr::URA3 reporter, 5-FOA selection | S. cerevisiae dse1pr::URA3 reporter, 5-FOA growth OD615, 2 d; analog-sensitive cbk1-as2 kinase mutant strain | inhibition, % at 50 µM | 1.8% of 190,000 active;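 active = inhibition above a set limit, 3 SD over mean compound inhibition, cut at about 8.4% in these data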;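 note: inhibition rescues growth on 5-FOA so higher OD means more RAM inhibition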
Of the large screens only hits and unclear results are named; the others gave an inactive call.

CC(=O)c1sc(-c2ccc(Cl)cc2)nc1C	none
Cc1cc(Cl)ccc1OCC(=O)NCCCCc1ccccc1	WT yeast gro inh 63
Cc1onc(-c2c(F)cccc2Cl)c1C(=O)Nc1sc2c(c1C(N)=O)CCC2	WT yeast gro inh 67, L major viab 63
O=C(NC(NC(=S)Nc1cccc(C(=O)O)c1)C(Cl)(Cl)Cl)OCc1ccccc1 (stereo not drawn)	none
C=CCSc1nc(NC)c2sccc2n1	none
CCNc1nc(NCC)n2c(SCC(=O)N(CC)C3CCCCC3)nnc2n1	none
Cc1nnc(SCC(=O)N2c3ccccc3C(C)(c3ccccc3)CC2(C)C)s1 (stereo not drawn)	none
COc1ccc([C@H]2[C@H](C(=O)OC(C)(C)C)N3N=Cc4ccccc4C3C23C(=O)c2ccccc2C3=O)c(OC)c1 (stereo partly drawn)	RAM network inh 9.3
NS(=O)(=O)c1ccc(CNC(=O)c2scc3c2CCCC3)cc1	none
Cc1ccc(-n2nnnc2SCC(=O)Nc2ccccc2N2CCCCC2)cc1C	none
Cc1ccc(C(=O)n2c(-c3ccccc3)cnc2SCC(=O)Nc2ccc(C)cc2C)cc1	none
Nc1c(N2CCCCC2)c2ccccc2oc1=O	none
COc1cc(OC)cc(C(=O)NCc2nc(-c3ccccc3)no2)c1	L major viab 68
CN1C(=O)C(CC(=O)NC2CCCCC2)SC1=Nc1ccccc1 (stereo not drawn)	none
CC(C(=O)Nc1cccc([N+](=O)[O-])c1)N1CCN(C/C=C/c2ccccc2)CC1 (stereo not drawn)	L major viab 82
COc1ccc(CCN2C(=O)NC(NC(=O)CCc3ccccc3)(C(F)(F)F)C2=O)cc1OC (stereo not drawn)	L major viab 70
COC(=O)c1cc2c(ccn2-c2ccc(F)cc2)n1CC(C)C	L major viab 98.4
O=C(NC(=S)Nc1ccc(Cc2ccncc2)cc1)c1ccc(F)cc1	none
CCOc1ccc(/C=C/C2=Cc3c(sc(NC(=O)CSc4n[nH]c(N)n4)c3C#N)C(C)(C)C2)cc1	L major viab 100.3
C=CCn1c(CCCOc2ccc(Cl)cc2Cl)nnc1SCC(=O)Nc1nccs1	RAM network inh 8.9
Cc1ccc(C2=C(c3ccc([N+](=O)[O-])cc3)C(=O)OC2)cc1C	none
O=C(COC(=O)/C=C/c1ccccc1)Nc1cccc(Oc2ccccc2)c1	RAM network inh 8.9
COc1cccc(-n2nnnc2S(C)(=O)=O)c1	L major viab 97.0
O=C(CCC1CCCC1)N1CCC(N2CCCCCC2)CC1	L major viab 91
COc1ccc(-n2c(NN)nc3sc4c(c3c2=O)CCCC4)cc1	none
COc1cccc(C(=O)NNC(=O)Cc2cccs2)c1	none
O=C(CSc1nnc(CNC(=O)C23CC4CC(CC(C4)C2)C3)n1-c1ccccc1)Nc1ccccc1	none
CCOCc1c(C(=O)NC2CCCCCC2)oc2ccccc12	none
Cc1nc2ccccc2c(=O)n1NC(=O)c1c(O)c2c(n(CC(C)C)c1=O)CCCC2	none
CN(CC(=O)Nc1ccc(S(=O)(=O)N2CCCC2)cc1)CC(=O)Nc1ccc(F)c(F)c1F	none
CCOc1ccc(S(=O)(=O)n2cc(F)c(=O)[nH]c2=O)cc1	none
Cc1ccsc1C1C(C#N)=C(N)N(N(C)C)C2=C1C(=O)CC(C)(C)C2 (stereo not drawn)	none
CCC1=NN(C(=O)CCc2ccc3c(c2)OCO3)C(O)(C(F)(F)F)C1 (stereo not drawn)	none
COc1cc(Cl)c(C)cc1NC(=O)c1ccc(S(C)(=O)=O)cc1	none
COCCn1c(SCC(=O)c2ccccc2)nc2ccccc2c1=O	RAM network inh 9.8
CN1CCN(c2nc(N3CCN(CCO)CC3)nc3ccccc23)CC1	L major viab 100.2
CC12CCC(C/C1=N/NC(=O)Nc1ccccc1)C2(C)C (stereo not drawn)	L major viab 95
CC(=O)Nc1ccc(Oc2cc(NC(C)=O)cc([N+](=O)[O-])c2)cc1	none
O=C(/C=C/c1ccc(Cl)c([N+](=O)[O-])c1)Nc1ccc(N2CCCC2)cc1	L major viab 67
CCOC(=O)c1ccc(S(=O)(=O)Nc2ccc3cn[nH]c3c2)cc1	L major viab 68
CCOc1cccc(-c2nnc3n2N=C(c2cc(OC)ccc2OC)CS3)c1	L major viab 66
CCOC(=O)c1sc(Nc2nc3c(F)cccc3s2)cc1C	L major viab 78.1
Cc1ccccc1NC(=O)c1cn(-c2ccccc2)nc1-c1ccccc1	none
O=C1C2C3C=CC(C3)C2C(=O)N1CCCCCCN1C(=O)C2C3C=CC(C3)C2C1=O (stereo not drawn)	none
Cc1cccc2nc(-c3ccccc3)nc(N3CCC(O)(c4ccc(Cl)cc4)CC3)c12	WT yeast gro inh 68.1, L major viab 78.8
Cn1c(SCC(=O)NCCN2C(=O)CSC2=O)nnc1-c1ccccc1	L major viab 56 (no result: ABCB1 block)
OC(COc1ccccc1)Cn1c2ccccc2c2ccccc21 (stereo not drawn)	WT yeast gro inh 80, L major viab 70
O=C(Nc1nnc(-c2ccccn2)o1)c1cccc(Br)c1	none
CC1CC(C)CN(C(=S)Nc2ccc(SC(F)F)cc2)C1 (stereo not drawn)	L major viab 72.7
O=C(CNC(=S)NC(=O)c1ccc(Cl)cc1)c1ccccc1	L major viab 88.4
O=C(CSc1n[nH]c(-c2ccccc2F)n1)NCC(=O)Nc1ccc(F)c(F)c1F	none
O=C1CN(C(=O)CN2CCOCC2)C(c2ccccc2)c2cc(Br)ccc2N1 (stereo not drawn)	none
Cc1nnc(NC(=O)CSc2ccc3nnc(-c4cccnc4)n3n2)s1	none
COCCn1nnnc1C(c1cc2cc(C)ccc2[nH]c1=O)N1CCCCCC1 (stereo not drawn)	none
CN1CCN(c2nc(-c3ccc(Br)cc3)nnc2-c2ccccc2)CC1	none
O=C(c1cc2cc(Br)ccc2s1)N1CCOCC1	none
COc1ccc(/C=C/C(=O)c2ccc(OC)cc2OC)cc1	none
Cc1cc(C)nc(NCCC(=O)O)n1	none
CCS(=O)(=O)N1N=C(c2cccc(NS(C)(=O)=O)c2)CC1c1ccc(C)cc1 (stereo not drawn)	none
O=C(CSc1nc(-c2cccs2)cc(C(F)(F)F)n1)Nc1cc(OCC(F)(F)C(F)F)cc([N+](=O)[O-])c1	L major viab 84
O=C(CN1C(=O)/C(=C\c2cccc(Cl)c2)Oc2ccccc21)N1CCN(c2ccccn2)CC1	none
O=C(NCCN1CCc2ccccc2C1)C1CCN(S(=O)(=O)N2CCCCC2)CC1	L major viab 81.4
FC(F)(F)c1ccc2c(c1)[nH]c(=S)n2C1CC1	none
Cc1ccc(OCC(=O)Nc2ccc(F)cc2)c([N+](=O)[O-])n1	none
Cc1ccc(C(C(=O)NC2CCCCC2)N(Cc2ccco2)C(=O)Cn2cnc3ccccc32)cc1 (stereo not drawn)	L major viab 60
CCCN(CCC)S(=O)(=O)c1ccc(C(=O)Nc2nnc(-c3cccc(OC)c3)o2)cc1	L major viab 97.7
